Data set [1] deals with PC-12. Description: Neuroprotection against H2O2-induced cell death in rat PC12 cells assessed as cell viability at 0.1 uM preincubated for 3 hrs followed by H2O2 stimulation measured after 2 hrs by MTT assay (reference value: 25.2 to 41.8%). Type of data set: functional. The following applies: read-out: Activity.
Data set [2] is described as follows: Metal chelating activity assessed as compound-Al3+ complex formation at 20 uM after 30 mins by UV-visible spectrophotometric analysis. A digest of the protocol:
(§1)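 Compound (final 20 µM in methanol) mixed with metal salt (CuCl2, FeSO4, ZnCl2, AlCl3, MgCl2 or CaCl2, final 20 µM in methanol). After 30 min at room temperature, UV spectra recorded from 200 to 500 nm in 1-cm quartz cells on a dual-beam spectrophotometer.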

A short description of data set [3]: Metal chelating activity assessed as compound-Fe2+ complex formation at 20 uM after 30 mins by UV-visible spectrophotometric analysis. A digest of the protocol: as §1
For data set [4], the target named is T1, Acetylcholinesterase (Electrophorus electricus, UniProt O42275). Description: Inhibition of electric eel AChE using acetylthiocholine iodide as substrate pretreated for 5 mins followed by substrate addition by Ellman's method.
T1 sequence (O42275 whole entry): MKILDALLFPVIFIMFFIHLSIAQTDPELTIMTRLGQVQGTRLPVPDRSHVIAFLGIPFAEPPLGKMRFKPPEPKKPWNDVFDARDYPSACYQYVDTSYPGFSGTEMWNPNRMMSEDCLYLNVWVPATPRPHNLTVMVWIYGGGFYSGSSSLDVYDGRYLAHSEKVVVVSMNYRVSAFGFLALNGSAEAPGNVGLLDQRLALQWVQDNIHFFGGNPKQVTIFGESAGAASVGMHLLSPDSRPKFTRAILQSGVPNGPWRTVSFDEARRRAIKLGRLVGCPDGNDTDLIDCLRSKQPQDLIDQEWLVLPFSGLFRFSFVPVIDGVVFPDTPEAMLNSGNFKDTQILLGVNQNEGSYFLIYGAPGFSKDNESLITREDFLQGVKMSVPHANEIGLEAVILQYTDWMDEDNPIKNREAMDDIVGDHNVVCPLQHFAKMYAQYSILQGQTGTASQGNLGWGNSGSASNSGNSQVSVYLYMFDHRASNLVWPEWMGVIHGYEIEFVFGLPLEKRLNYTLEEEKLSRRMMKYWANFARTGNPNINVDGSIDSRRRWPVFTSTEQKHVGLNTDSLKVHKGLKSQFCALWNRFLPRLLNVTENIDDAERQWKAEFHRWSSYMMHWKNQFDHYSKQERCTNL
In data set [5] the target is Amyloid-beta precursor protein (Homo sapiens) (UniProt P05067). The data set is described as follows: Potency index, ratio of compound effect to rifampicin effect for inhibition of amyloid beta (1 to 42) (unknown origin) self-induced aggregation at 100 uM.
Sequence of Amyloid-beta precursor protein (Homo sapiens) (P05067 whole entry): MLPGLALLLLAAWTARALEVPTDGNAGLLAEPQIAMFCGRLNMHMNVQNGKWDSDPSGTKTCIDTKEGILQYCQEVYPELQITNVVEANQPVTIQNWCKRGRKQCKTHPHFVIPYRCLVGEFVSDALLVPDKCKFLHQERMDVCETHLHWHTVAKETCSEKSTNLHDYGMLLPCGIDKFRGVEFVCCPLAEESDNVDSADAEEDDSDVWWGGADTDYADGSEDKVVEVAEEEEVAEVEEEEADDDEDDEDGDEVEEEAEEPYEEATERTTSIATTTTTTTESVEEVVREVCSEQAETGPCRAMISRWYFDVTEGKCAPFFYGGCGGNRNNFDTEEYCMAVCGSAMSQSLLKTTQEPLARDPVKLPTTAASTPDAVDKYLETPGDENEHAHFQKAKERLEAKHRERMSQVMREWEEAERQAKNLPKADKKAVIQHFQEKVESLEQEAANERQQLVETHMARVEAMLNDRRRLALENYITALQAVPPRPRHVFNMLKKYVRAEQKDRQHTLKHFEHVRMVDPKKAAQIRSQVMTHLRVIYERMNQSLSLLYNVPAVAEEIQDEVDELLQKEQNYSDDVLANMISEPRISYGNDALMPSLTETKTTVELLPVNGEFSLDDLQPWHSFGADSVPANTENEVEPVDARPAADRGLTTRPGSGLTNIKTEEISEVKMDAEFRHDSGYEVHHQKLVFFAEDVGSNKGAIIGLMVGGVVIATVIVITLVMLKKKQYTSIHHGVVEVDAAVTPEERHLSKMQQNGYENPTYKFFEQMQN
Data set [6] in a line: Metal chelating activity assessed as compound-Mg2+ complex formation at 20 uM after 30 mins by UV-visible spectrophotometric analysis. Put shortly:
as §1

For data set [7], the target named is Acetylcholinesterase (Homo sapiens) (UniProt P22303). Description: Potency index, ratio of compound effect to donepezil effect for inhibition of recombinant human AChE-induced amyloid beta (1 to 42) aggregation at 100 uM. Put shortly: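 Prefibrillated Aβ1-42 (prepared 72 h at 37 °C in PBS/1% ammonium hydroxide) was coincubated with human recombinant AChE (0.01 u/mL) in 0.05 M KP buffer pH 7.4, 37 °C, 48 h, with or without compound or donepezil at 100 µM. ThT added; fluorescence read at ex 448/em 490 nm. % inhibition from intensities with vs without inhibitor; three experiments.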
Sequence of Acetylcholinesterase (Homo sapiens) (P22303 whole entry): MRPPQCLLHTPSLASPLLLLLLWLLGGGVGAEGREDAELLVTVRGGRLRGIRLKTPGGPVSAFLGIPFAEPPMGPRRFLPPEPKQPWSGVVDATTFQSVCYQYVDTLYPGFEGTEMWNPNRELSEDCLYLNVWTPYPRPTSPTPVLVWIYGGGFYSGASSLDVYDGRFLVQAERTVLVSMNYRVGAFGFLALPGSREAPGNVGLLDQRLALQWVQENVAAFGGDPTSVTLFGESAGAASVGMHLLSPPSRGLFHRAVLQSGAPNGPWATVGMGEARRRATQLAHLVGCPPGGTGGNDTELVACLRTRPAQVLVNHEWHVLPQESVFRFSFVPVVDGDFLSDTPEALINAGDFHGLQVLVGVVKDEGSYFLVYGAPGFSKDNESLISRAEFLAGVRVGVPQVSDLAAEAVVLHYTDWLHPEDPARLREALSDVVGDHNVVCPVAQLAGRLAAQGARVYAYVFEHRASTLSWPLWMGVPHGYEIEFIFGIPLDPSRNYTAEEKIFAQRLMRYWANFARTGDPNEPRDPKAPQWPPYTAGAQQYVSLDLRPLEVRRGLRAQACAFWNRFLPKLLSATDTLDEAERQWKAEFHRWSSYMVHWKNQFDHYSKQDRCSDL

Data set [8] has as its system PC-12. The data set is described as follows: Neuroprotection against H2O2-induced cell death in rat PC12 cells assessed as cell viability at 1 uM preincubated for 3 hrs followed by H2O2 stimulation measured after 2 hrs by MTT assay (reference value: 25.2 to 41.8%). Type of data set: functional. The following applies: read-out: Activity.
Data set [9] can be described thus: Metal chelating activity assessed as compound-Cu2+ complex formation at 20 uM after 30 mins by UV-visible spectrophotometric analysis. A digest of the protocol:
as §1

Data set [10] addresses Amyloid-beta precursor protein (Homo sapiens) (UniProt P05067). The data set is described as follows: Potency index, ratio of compound effect to donepezil effect for inhibition of amyloid beta (1 to 42) (unknown origin) self-induced aggregation at 100 uM.
Data set [11] relates to PC-12. The data set is described as follows: Neuroprotection against H2O2-induced cell death in rat PC12 cells assessed as cell viability at 10 uM preincubated for 3 hrs followed by H2O2 stimulation measured after 2 hrs by MTT assay (reference value: 25.2 to 41.8%). Type of data set: functional. The following applies: read-out: Activity.
The test system of data set [12] is PC-12. Description: Cytotoxicity against rat PC12 cells assessed as effect on cell viability at 1 to 50 uM by MTT assay. Type of data set: cell-based. The following applies: pc-12, 50 µM.
In data set [13] the test system is PC-12. The data set is described as follows: Neuroprotection against H2O2-induced cell death in rat PC12 cells assessed as cell viability at 5 uM preincubated for 3 hrs followed by H2O2 stimulation measured after 2 hrs by MTT assay (reference value: 25.2 to 41.8%). Type of data set: functional. The following applies: read-out: Activity.
Data set [14] concerns PC-12. The data set is described as follows: Neuroprotection against H2O2-induced cell death in rat PC12 cells assessed as increase in cell viability preincubated for 3 hrs followed by H2O2 stimulation measured after 2 hrs by MTT assay. Type of data set: functional, cell-based.
Data set [15] is described as follows: Metal chelating activity assessed as compound-Ca2+ complex formation at 20 uM after 30 mins by UV-visible spectrophotometric analysis. A digest of the protocol:
as §1

Data set [16] concerns PC-12. Description: Neuroprotection against H2O2-induced cell death in rat PC12 cells assessed as cell viability at 20 uM preincubated for 3 hrs followed by H2O2 stimulation measured after 2 hrs by MTT assay (reference value: 25.2 to 41.8%). Type of data set: functional. The following applies: read-out: Activity.
Data set [17] deals with T1, Acetylcholinesterase. Description: Non-competitive inhibition of electric eel AChE using varying levels of acetylthiocholine iodide as substrate pretreated for 5 mins followed by substrate addition by Lineweaver-Burk plot analysis.
In data set [18] the test system is PC-12. Description: Inhibition of H2O2-induced ROS generation in rat PC12 cells assessed as intracellular ROS level at 5 uM preincubated for 6 hrs followed by H2O2 addition measured after 18 hrs by DCFH-DA staining based fluorimetric method relative to control. The arrangement: scale not given: the % may be the effect or the level left. Type of data set: functional. A digest of the protocol: (§2)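 PC12 cells at 1×10^4/well in RPMI with 10% FBS and penicillin/streptomycin, 24 h at 37 °C, 5% CO2. Test samples (1, 5, 10, 50 µM; ≤0.5% DMSO) for 6 h, PBS wash, then H2O2 150 µM for 18 h. Loaded with 10 µM DCFH-DA for 30 min at 37 °C in the dark, washed twice. DCF fluorescence read at ex 485/em 528 nm as % of untreated control. Three independent experiments, mean ± SEM.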

A short description of data set [19]: Metal chelating activity assessed as compound-Zn2+ complex formation at 20 uM after 30 mins by UV-visible spectrophotometric analysis. A digest of the protocol: as §1
The subject of data set [20] is PC-12. The data set is described as follows: Neuroprotection against H2O2-induced cell death in rat PC12 cells assessed as cell viability at 50 uM preincubated for 3 hrs followed by H2O2 stimulation measured after 2 hrs by MTT assay (reference value: 25.2 to 41.8%). Type of data set: functional. The following applies: read-out: Activity.
The target of data set [21] is Acetylcholinesterase (Electrophorus electricus) (UniProt O42275). The data set is described as follows: Mixed-type inhibition of electric eel AChE using varying levels of acetylthiocholine iodide as substrate pretreated for 5 mins followed by substrate addition by Lineweaver-Burk plot analysis. Put shortly:
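Electric eel AChE (5 IU/mL) by Ellman method in 0.1 M phosphate buffer pH 8.0 with DTNB. Inhibitor was preincubated 5 min, then acetylthiocholine iodide was added at different concentrations. Absorbance followed at 412 nm. Inhibition type from reciprocal Lineweaver-Burk plots; Ki from a secondary replot of slope vs inhibitor concentration.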

Data set [22] is described as follows: Inhibition of soybean 15-LOX assessed as reduction in conversion of linoleic acid to 13-hydroperoxylinoleic acid by spectrophotometric method. The arrangement: species or system Glycine max. A digest of the protocol: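 Soybean lipoxygenase type 1-B (final 167 U/mL) with compound (DMSO stock diluted in 0.1 M phosphate buffer pH 8) and linoleic acid (134 mM in ethanol) at room temperature. Formation of 13-hydroperoxylinoleic acid followed spectrophotometrically at 234 nm.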

Data set [23] concerns PC-12. The data set is described as follows: Inhibition of H2O2-induced ROS generation in rat PC12 cells preincubated for 6 hrs followed by H2O2 addition measured after 18 hrs by DCFH-DA staining based fluorimetric method. Type of data set: functional, cell-based. Put shortly:
as §2

In another data set the test system is SH-SY5Y. The data set is described as follows: Inhibition of amyloid beta (1 to 42) (unknown origin)-induced cell death in human SH-SY5Y cells assessed as cell viability at 10 uM preincubated for 3 hrs followed by amyloid beta (1 to 42) addition measured after 24 hrs by MTT assay relative to control. Type of data set: functional. The following applies: read-out: Activity. A digest of the protocol: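 SH-SY5Y cells grown in DMEM with 10% FBS, 1% L-glutamine and antibiotics, seeded at 5×10^3/well. Pretreated 3 h with compound (10 or 50 µM), then Aβ1-42 10 µM added for 24 h. MTT, formazan dissolved in DMSO, A570. Viability as blank-corrected % of untreated control; three independent experiments, mean ± SEM.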

Active and inactive are the calls of the source. The rule behind the calls is not given here.

Sequence of Acetylcholinesterase (Electrophorus electricus) (O42275 24-633 limits assumed): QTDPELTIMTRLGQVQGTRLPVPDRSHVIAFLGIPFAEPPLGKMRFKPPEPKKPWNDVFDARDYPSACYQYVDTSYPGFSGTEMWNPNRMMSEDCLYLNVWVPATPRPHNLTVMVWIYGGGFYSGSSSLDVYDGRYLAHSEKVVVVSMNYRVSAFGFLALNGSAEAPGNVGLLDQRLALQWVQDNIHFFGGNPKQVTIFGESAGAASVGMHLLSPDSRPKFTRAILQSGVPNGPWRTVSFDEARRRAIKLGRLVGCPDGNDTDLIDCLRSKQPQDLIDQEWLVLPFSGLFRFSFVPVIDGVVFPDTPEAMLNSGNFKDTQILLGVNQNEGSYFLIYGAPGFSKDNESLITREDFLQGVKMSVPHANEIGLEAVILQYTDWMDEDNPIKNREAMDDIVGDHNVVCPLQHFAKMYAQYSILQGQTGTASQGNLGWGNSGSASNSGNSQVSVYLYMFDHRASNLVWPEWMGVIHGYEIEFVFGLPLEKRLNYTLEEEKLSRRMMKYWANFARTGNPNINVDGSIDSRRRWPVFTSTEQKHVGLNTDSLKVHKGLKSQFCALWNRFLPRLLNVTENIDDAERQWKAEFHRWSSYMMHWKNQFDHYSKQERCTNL

For the compound `COc1ccc(-c2cc3ccc(OCCCn4cc(CNC(=O)CCCCC5CCSS5)nn4)cc3oc2=O)cc1OC` (centres undefined), in the data set with PC-12 [1], the viability at 0.1 µM worked out at 36.4%. Also, the result in data set [2], in data set [6], in [15] and in [19] was inactive. In addition, the outcome in [3] and in data set [9] was Active. In addition, the IC50 is 16.4 µM at Acetylcholinesterase [4] and above 100 µM in [22]. For the same compound, the Ratio in [5], in [7] and in data set [10] was 2 in each case. Further, the viability at 1 µM in the data set on PC-12 [8] is 39.3%. The viability at 10 µM turned out to be 43.5% in the data set with PC-12 [11] and 64.7% in the data set with SH-SY5Y. The Activity entry with PC-12 [12] was “Non-Toxic”; with PC-12 [14], “Dose-dependent effect”; with PC-12 [18] it was 79.32%. Also, the viability at 5 µM in the data set with PC-12 [13] was determined as 40.6%. Moreover, in the data set with PC-12 [16], the viability at 20 µM was found to be 45.6%. In addition, the Ki at Acetylcholinesterase [17] was found to be 6.91 µM. Also, the viability at 50 µM in the data set with PC-12 [20] worked out at 49.5%. Further, the inhibition entry in data set [21] is “Active”. In addition, the inhibition result in the data set with PC-12 [23] is “Dose-dependent effect”.

The values above are taken from ChEMBL document CHEMBL4152262, “Design, synthesis and evaluation of novel multi-target-directed ligands for treatment of Alzheimer's disease based on coumarin and lipoic acid scaffolds” (Eur J Med Chem, 2018).
